Source: ChEMBL document CHEMBL1147433, “Design of small molecule ketoamide-based inhibitors of cathepsin K” (Bioorg Med Chem Lett, 2004)
pIC50: −log10 of the molar value.

Legend:
Cathepsin K [1] = molecular target: T1, Cathepsin K (Homo sapiens, UniProt P43235); experiment: Inhibitory activity against human cathepsin K
T1 sequence (P43235 whole entry): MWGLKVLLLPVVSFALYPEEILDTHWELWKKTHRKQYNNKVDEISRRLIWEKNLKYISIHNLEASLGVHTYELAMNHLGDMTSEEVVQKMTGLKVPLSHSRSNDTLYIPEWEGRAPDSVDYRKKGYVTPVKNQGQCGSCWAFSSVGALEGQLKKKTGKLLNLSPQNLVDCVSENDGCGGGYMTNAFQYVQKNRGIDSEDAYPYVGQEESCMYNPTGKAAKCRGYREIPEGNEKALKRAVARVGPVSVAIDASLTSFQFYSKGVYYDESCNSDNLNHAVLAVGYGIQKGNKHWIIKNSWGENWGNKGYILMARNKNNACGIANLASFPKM
Method in brief: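 Recombinant human cathepsin K activity was measured by fluorescence with Cbz-Phe-Arg-AMC as the substrate, in 100 mM NaOAc, 10 mM DTT and 120 mM NaCl at pH 5.5. IC50 values are the mean of two or three inhibition assays. Individual data points within each experiment fell within a 3-fold range of each other.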

[2] = Vss in rat; type: ADME, organism-based; conditions: in vivo, read-out: Vss
[3] = Clearance in rat; type: ADME, organism-based; conditions: in vivo, read-out: Clearance (C1)
Cathepsin K [4] = molecular target: T2, Cathepsin K (Rattus norvegicus, UniProt O35186); experiment: Inhibitory activity against rat cathepsin K
T2 sequence (O35186 whole entry): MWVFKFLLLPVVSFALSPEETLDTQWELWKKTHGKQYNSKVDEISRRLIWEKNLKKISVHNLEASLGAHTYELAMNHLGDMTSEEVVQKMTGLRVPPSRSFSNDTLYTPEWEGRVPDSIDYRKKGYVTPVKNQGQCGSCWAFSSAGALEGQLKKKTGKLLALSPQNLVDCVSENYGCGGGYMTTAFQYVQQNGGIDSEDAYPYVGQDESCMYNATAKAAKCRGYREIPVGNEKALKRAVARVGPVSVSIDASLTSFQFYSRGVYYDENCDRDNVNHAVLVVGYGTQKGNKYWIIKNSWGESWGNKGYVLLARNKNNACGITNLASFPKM

[5] = PAPP (membrane permeability) in dog kidney cell monolayer assay; type: ADME, Canis lupus familiaris; conditions: read-out: Activity
[6] = Oral bioavailability in rat; type: ADME, organism-based; conditions: in vivo
[7] = Half-life in rat; type: ADME, organism-based; conditions: in vivo

Q: With `CCCC[C@H](NC(=O)OC(C)(C)C)C(=O)C(=O)NC(C)C` as the molecule, how does the pIC50 (Cathepsin K [1]) read?
A: Its pIC50 is 5.04.

Q: With `CCCC[C@H](NC(=O)OC(CC)CC)C(=O)C(=O)N[C@H](C)c1ccccc1` as the molecule, how does the pIC50 (Cathepsin K [1]) read?
A: The pIC50 was 7.12.

Q: With `CCCC[C@H](NC(=O)OCC(C)(C)C)C(=O)C(=O)N[C@H](C)c1ccccc1` as the molecule, how does the pIC50 (Cathepsin K [1]) read?
A: Its pIC50 is 7.47.

Q: With `CCCC[C@H](NC(=O)OC(C)(C)C)C(=O)C(N)=O` as the molecule, how does the pIC50 (Cathepsin K [1]) read?
A: Its pIC50 is 5.23.

Q: With `CCCC[C@H](NC(=O)OC(CCC)CCC)C(=O)C(=O)N[C@H](C)c1ccccc1` as the molecule, how does the pIC50 (Cathepsin K [1]) read?
A: Its pIC50 is 7.49.

Q: With `CCCC[C@H](NC(=O)OC(C1CCCC1)C1CCCC1)C(=O)C(=O)N[C@H](C)c1ccccc1` as the molecule, how does the pIC50 (Cathepsin K [1]) read?
A: The pIC50 was 8.20.

Q: With `CCCC[C@H](NC(=O)OC(C)(C)C)C(=O)C(=O)NCC` as the molecule, how does the pIC50 (Cathepsin K [1]) read?
A: The pIC50 was 4.74.

Q: With `CCCC[C@H](NC(=O)OC(C)(C)C)C(=O)C(=O)N[C@H](C)c1ccccc1` as the molecule, how does the pIC50 (Cathepsin K [1]) read?
A: Its pIC50 is 5.92.

Q: With `CCCC[C@H](NC(=O)OC(C)C(C)(C)C)C(=O)C(=O)N[C@H](C)c1ccccc1` (some centres undefined) as the molecule, how does the pIC50 (Cathepsin K [1]) read?
A: Its pIC50 is 7.70.

Q: With `CCCC[C@H](NC(=O)OC(C)(C)C)C(=O)C(=O)NCc1cccs1` as the molecule, how does the pIC50 (Cathepsin K [1]) read?
A: Its pIC50 is 5.47.

Q: With `CCCC[C@H](NC(=O)OC(C)(C)C)C(=O)C(=O)NC(C)(C)C` as the molecule, how does the pIC50 (Cathepsin K [1]) read?
A: Its pIC50 is under 4.00.

Q: With `CCCC[C@H](NC(=O)OC(C)(C)C)C(=O)C(=O)NCc1ccccc1` as the molecule, how does the pIC50 (Cathepsin K [1]) read?
A: Its pIC50 is 5.54.

Q: With `CCCC[C@H](NC(=O)OC(C)(C)C)C(=O)C(=O)N(C)[C@H](C)c1ccccc1` as the molecule, how does the pIC50 (Cathepsin K [1]) read?
A: Its pIC50 is under 4.00.

Q: For `CCCC[C@H](NC(=O)OC(C(C)C)C(C)C)C(=O)C(=O)N[C@H](C)c1ccccc1`, which Vd [2] is on record?
A: The Vd was 1.9 L/kg.

Q: What about the clearance [3] of the same molecule?
A: Its clearance is 8.7 mL/min/kg.

Q: And the pIC50 (Cathepsin K [4])?
A: The pIC50 was 7.70.

Q: And the Papp [5]?
A: Its Papp is 5.7 ×10⁻⁶ cm/s.

Q: What about the bioavailability [6] of the same molecule?
A: Its bioavailability is 3%.

Q: And the half-life [7]?
A: Its half-life is 4.83 h.

Q: With `CCCC[C@H](NC(=O)OC(CC(C)C)CC(C)C)C(=O)C(=O)N[C@H](C)c1ccccc1` as the molecule, how does the pIC50 (Cathepsin K [1]) read?
A: Its pIC50 is 7.16.

Q: With `CCCC[C@H](NC(=O)OC(C)(C)C)C(=O)C(=O)N[C@@H](C)c1ccccc1` as the molecule, how does the pIC50 (Cathepsin K [1]) read?
A: Its pIC50 is 5.38.

Q: With `CCCC[C@H](NC(=O)OC(C(C)(C)C)C(C)(C)C)C(=O)C(=O)N[C@H](C)c1ccccc1` as the molecule, how does the pIC50 (Cathepsin K [1]) read?
A: The pIC50 was 9.15.

Q: With `CCCC[C@H](NC(=O)OC(C)(C)C)C(=O)C(=O)Nc1ccccc1` as the molecule, how does the pIC50 (Cathepsin K [1]) read?
A: The pIC50 was 5.20.

Q: With `CCCC[C@H](NC(=O)O[C@H](CCCc1ccccc1)C(C)(C)C)C(=O)C(=O)N[C@H](C)c1ccccc1` as the molecule, how does the pIC50 (Cathepsin K [1]) read?
A: The pIC50 was 9.10.

Q: With `CCCC[C@H](NC(=O)O[C@H](CCc1ccccc1)C(C)(C)C)C(=O)C(=O)N[C@H](C)c1ccccc1` as the molecule, how does the pIC50 (Cathepsin K [1]) read?
A: The pIC50 was 8.96.

Q: With `CCCC[C@H](NC(=O)OC(C)(C)C)C(=O)C(=O)NC` as the molecule, how does the pIC50 (Cathepsin K [1]) read?
A: Its pIC50 is 4.68.

Q: With `CCCC[C@H](NC(=O)OC(C)(C)C)C(=O)C(=O)NCCc1ccccc1` as the molecule, how does the pIC50 (Cathepsin K [1]) read?
A: The pIC50 was 5.30.

Q: With `CCCC[C@H](NC(=O)O[C@@H](CCc1ccccc1)C(C)(C)C)C(=O)C(=O)N[C@H](C)c1ccccc1` as the molecule, how does the pIC50 (Cathepsin K [1]) read?
A: Its pIC50 is 6.04.

Q: With `CCCC[C@H](NC(=O)O[C@@H](CCCc1ccccc1)C(C)(C)C)C(=O)C(=O)N[C@H](C)c1ccccc1` as the molecule, how does the pIC50 (Cathepsin K [1]) read?
A: Its pIC50 is 5.85.
